Assay results from ChEMBL document CHEMBL1141811, “Remangilones A-C, new cytotoxic triterpenes from Physena madagascariensis” (J Nat Prod, 1999).
pIC50: −log10 of the molar value. The source made the active and inactive calls. The rule behind the calls is not given here.

What was measured:
MDA-MB-435 [1] = assay: Induction of apoptosis in human MDA-MB-435 cells assessed as change in nuclear morphology at 50 nM by fluorescence microscopy; type: functional, cell-based
Procedure, shortened: (§1)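 MDA-MB-435 cells plated in DFCI-1 medium at (3-5) × 10^4 cells/35-mm dish and attached 24 h (37 °C, 6.5% CO2). Treated 48 h, then attached cells were examined by fluorescence microscopy for nuclear shrinkage and chromatin condensation or fragmentation. 50 nM paclitaxel served as positive control.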

MDA-MB-231 [2] = assay: Cytotoxicity against human MDA-MB-231 cells by SRB assay; type: functional, cell-based
Procedure, shortened: (§2)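 Cells washed in PBS, resuspended in DFCI-1 medium and seeded in triplicate at 4000/0.2 mL/well. After 24 h attachment (37 °C, 6.5% CO2), cells got 0.1–40.0 μM compound (DMSO below 0.2% final; DMSO controls) for 48 h. Cells were then PBS-washed and SRB-stained, and dye was redissolved in 10 mM Tris·HCl and read at 550 nm. IC50 taken as 50% reduction of relative cell number.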

MDA-MB-435 [3] = assay: Induction of apoptosis in human MDA-MB-435 cells assessed as change in nuclear morphology at 2.3 uM by fluorescence microscopy; type: functional, cell-based; procedure, shortened: as §1
MDA-MB-435 [4] = assay: Cytotoxicity against human MDA-MB-435 cells assessed as change from polarized to spherical cellular morphology by SRB assay; type: functional, cell-based
MDA-MB-435 [5] = assay: Cytotoxicity against human MDA-MB-435 cells at 2.3 uM treated for 24 hrs and subsequently cultured in drug-free medium for 96 hrs by SRB assay; type: functional, cell-based
Procedure, shortened: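 MDA-MB-435 cells in DFCI-1 medium, seeded in triplicate at 4000/well and attached 24 h at 37 °C. Exposed to 2.3 μM compound for 24 h at 37 °C, then cultured in drug-free DFCI-1 medium for 96 h. Viability read by SRB staining with absorbance at 550 nm.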

MDA-MB-435 [6] = assay: Cytotoxicity against human MDA-MB-435 cells by SRB assay; type: functional, cell-based; procedure, shortened: as §2
[7] = Cytotoxicity against human 70N cells by SRB assay; type: cell-based; procedure, shortened: as §2
MDA-MB-231 [8] = assay: Cytotoxicity against human MDA-MB-231 cells assessed as change from polarized to spherical cellular morphology by SRB assay; type: functional, cell-based

Q: For CC(=O)O[C@H]1C(=O)[C@@]2(C)[C@H]([C@H](OC(=O)c3ccccc3)[C@]3(O)C[C@H](OC(=O)[C@H](O)[C@@H](NC(=O)c4ccccc4)c4ccccc4)C(C)=C1C3(C)C)[C@]1(OC(C)=O)CO[C@@H]1C[C@@H]2O, which Activity (MDA-MB-435 [1]) is on record?
A: Active

Q: With CC1=C2CC[C@]3(C)[C@H](CC=C4[C@@H]5CC(C)(C)CC[C@@H]5C(=O)[C@H](O)[C@]43C)[C@@]2(C)C=C(O)C1=O [REMANGILONE A] as the compound, how does the pIC50 (MDA-MB-231 [2]) read?
A: 5.18

Q: And the Activity (MDA-MB-435 [3])?
A: Active

Q: What about the Activity (MDA-MB-435 [4]) of the same compound?
A: Active

Q: And the Activity (MDA-MB-435 [5])?
A: Active

Q: And the pIC50 (MDA-MB-435 [6])?
A: 5.07

Q: And the pIC50 [7]?
A: 4.39

Q: And the Activity (MDA-MB-231 [8])?
A: Active
